# Assay results collected from several papers.
# Protocols differ between the studies behind these lines.
# CSNK1A1: Casein kinase I isoform alpha (CSNK1A1, Homo sapiens, UniProt P48729)
# PLA2G6: 85/88 kDa calcium-independent phospholipase A2 (PLA2G6, Homo sapiens, UniProt O60733)
# SLC22A12: Solute carrier family 22 member 12 (SLC22A12, Homo sapiens, UniProt Q96S37)
# HDAC7: Histone deacetylase 7 (HDAC7, Homo sapiens, UniProt Q8WUI4)
# HDAC10: Polyamine deacetylase HDAC10 (HDAC10, Homo sapiens, UniProt Q969S8)
SMILES,target,assay,conditions,IC50
Oc1ccc2c(-c3ccncc3)c(-c3ccc(F)cc3)nn2c1,CSNK1A1,"enzyme activity, inhibitor, ADP detection",,1600 nM
O=C(O)CCCCCCCC(=O)C(F)(F)F,PLA2G6,"enzyme activity, inhibitor",,352000 nM
CCc1oc2cc(F)ccc2c1C(=O)c1cc(Br)c(O)c(Br)c1,SLC22A12,"transporter uptake, inhibitor, radiometric",oocytes,18 nM
O=C(NS(=O)(=O)c1ccccc1)c1cc2ccccc2n1Cc1ccc(Br)c2ccccc12,SLC22A12,"transporter uptake, inhibitor, radiometric",,12000 nM
c1coc(-c2n[nH]cc2-c2ccnc3ccccc23)c1,CSNK1A1,"enzyme activity, inhibitor, ADP detection",,3400 nM
CN1CCC(CNc2ccc3ncc(-c4cccc(OC(F)(F)F)c4)n3n2)CC1,"Beta-2 adrenergic receptor (ADRB2, Homo sapiens, UniProt P07550)","cAMP, antagonist",,8310 nM
c1ccc(Cc2[nH]nc(-c3ccccn3)c2-c2ccnc3ccccc23)cc1,CSNK1A1,"enzyme activity, inhibitor, ADP detection",,3500 nM
CCCS(=O)(=O)NC(=O)c1cc2ccccc2n1Cc1ccc(C2CC2)c2ccccc12,SLC22A12,"transporter uptake, inhibitor, radiometric",,5560 nM
CC(C)C1=CC2=CC(=O)[C@H]3C(C)(C)CCC[C@]3(C)C2=C(O)C1=O (racemic),"Farnesyl pyrophosphate synthase (FDPS, Homo sapiens, UniProt P14324)","enzyme activity, inhibitor",,120 nM
O=C(CCCCCCCCO)C(F)(F)F,PLA2G6,"enzyme activity, inhibitor",,12700 nM
Cc1ccc(S(=O)(=O)NC(=O)c2cc3ccccc3n2Cc2ccc(C3CC3)c3ccccc23)cc1,SLC22A12,"transporter uptake, inhibitor, radiometric",,14000 nM
COc1c(Cl)cccc1Nc1c(-c2ccncc2OC[C@@H]2COCCO2)[nH]c2c1C(=O)NCC2,"Epithelial discoidin domain-containing receptor 1 (DDR1, Homo sapiens, UniProt Q08345)","ligand displacement, TR-FRET",,110 nM
COc1ccc(N(Cc2csc(-c3ccc(C)cc3)n2)C(=O)CCCCCC(=O)NO)cc1,HDAC7,"enzyme activity, inhibitor",,> 10000 nM
O=C1CCC(N2C(=O)c3cccc(NCC(=O)OCCCCc4cn(CCCCCCN5CCc6c(c7ccccc7n6Cc6ccc(C(=O)NO)cc6)C5)nn4)c3C2=O)C(=O)N1 (centres unmarked),HDAC10,"enzyme activity, inhibitor, fluorescence",,17 nM
Cc1ncc(-c2cc3cc(-c4c(C)ccc(O)c4C)cnc3[nH]2)cn1,"Membrane-associated tyrosine- and threonine-specific cdc2-inhibitory kinase (PKMYT1, Homo sapiens, UniProt Q99640)","cell-free assay, TR-FRET",,19 nM
O=CCCCCCCCC(=O)C(F)(F)F,PLA2G6,"enzyme activity, inhibitor",,41200 nM
CC(=O)N[C@@H](CC(C)C)C(=O)N[C@@H](CC(C)C)C(=O)N[C@H](C=O)CCCNC(=N)N,"Kallikrein-1 (KLK1, Homo sapiens, UniProt P06870)","enzyme activity, inhibitor",,3900 nM
O=C1CCC(c2ccc(OCC(=O)OCCCCc3cn(CCCCCCN4CCc5c(c6ccccc6n5Cc5ccc(C(=O)NO)cc5)C4)nn3)cc2)C(=O)N1 (centres unmarked),HDAC10,"enzyme activity, inhibitor, fluorescence",,15 nM
COc1ccn2nc(-c3ccc(F)cc3)c(-c3ccncc3)c2c1,CSNK1A1,"enzyme activity, inhibitor, ADP detection",,2100 nM
COc1ccc(N(Cc2csc(-c3ccc(Br)cc3)n2)C(=O)CCCCCC(=O)NO)cc1,HDAC7,"enzyme activity, inhibitor",,> 10000 nM
O=C(CNc1cccc2c1C(=O)N(C1CCC(=O)NC1=O)C2=O)NCCCCCCN1CCc2c(c3ccccc3n2Cc2ccc(C(=O)NO)cc2)C1 (centres unmarked),HDAC10,"enzyme activity, inhibitor, fluorescence",,22 nM
N#Cc1ccn2nc(-c3ccc(F)cc3)c(-c3ccncc3)c2c1,CSNK1A1,"enzyme activity, inhibitor, ADP detection",,730 nM
c1ccc(-c2occc2-c2ccnc3ccccc23)nc1,CSNK1A1,"enzyme activity, inhibitor, ADP detection",,> 30000 nM
COc1ccc2c(-c3ccncc3)c(-c3ccc(F)cc3)nn2c1,CSNK1A1,"enzyme activity, inhibitor, ADP detection",,2400 nM
CC(C)(O)c1coc(S(=O)(=O)NC(=O)c2cc3ccccc3n2Cc2ccc(Br)c3ccccc23)c1,SLC22A12,"transporter uptake, inhibitor, radiometric",,9760 nM
Cn1cc(-c2ccnc3ccccc23)c(-c2ccccn2)n1,CSNK1A1,"enzyme activity, inhibitor, ADP detection",,1500 nM
O=C(NO)c1ccc(Cn2cnc3c(Nc4ccc(Cl)cc4)ncnc32)cc1,HDAC7,"enzyme activity, inhibitor",,48 nM
CCCc1ccn2c(-c3ccncc3)c(-c3ccc(F)cc3)nc2c1,CSNK1A1,"enzyme activity, inhibitor, ADP detection",,970 nM
c1ccc(Cn2cc(-c3ccnc4ccccc34)c(-c3ccccn3)n2)cc1,CSNK1A1,"enzyme activity, inhibitor, ADP detection",,5900 nM
